Columns and labels:
MT4 [1] = assay: Concentration of compound required to reduce the viability of mock infected MT-4 cells against HIV-1 by 50%; type: functional; details: Homo sapiens
How it was run: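 Mock-infected MT-4 cells were exposed to the compound, and viability was measured. CC50 is the concentration that lowers the viability of these uninfected cells by 50%. Values are means (± standard deviation or range) from at least two separate experiments.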

MT4 [2] = assay: Concentration of compound required to achieve 50% protection of MT-4 cells against HIV-1 virus induced cytopathic effect; type: functional, cell-based; details: Homo sapiens
How it was run: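 HIV-1-infected MT-4 cells, scored for protection against virus-induced cytopathic effect. EC50 is the concentration protecting 50% of cells, given as the mean (± standard deviation or range) of at least two separate experiments.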

[3] = CC50/EC50 ratio expressed as selectivity index(SI); type: functional
How it was run: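 Ratio of two MT-4 values from this work. CC50 is the concentration that reduces the viability of mock-infected MT-4 cells by 50%. EC50 is the concentration giving 50% protection of HIV-1-infected MT-4 cells against virus cytopathic effect. Both are means (± standard deviation or range) of at least two separate experiments.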

Structure (SMILES) | CC50 (MT4 [1]) [µM] | EC50 (MT4 [2]) [µM] | Ratio [3]
Cc1c(Sc2ccccc2)n(COCCN=[N+]=[N-])c(=O)[nH]c1=O | 186 | 5.8 | 32
Cc1cn([C@H]2C[C@H](N=[N+]=[N-])[C@@H](CO)O2)c(=O)[nH]c1=O [ZIDOVUDINE] | – | 0.003 | 2600
CCOCn1c(Sc2ccccc2)c(CC)c(=O)[nH]c1=O | 161 | 0.019 | 8500
Cc1c(Sc2ccccc2)n(COCCCl)c(=O)[nH]c1=O | 196 | 1.5 | 131
CCOCn1c(Sc2ccccc2)c(C)c(=O)[nH]c1=O | 231 | 0.33 | 700
CCc1c(Sc2ccccc2)n(COCCO)c(=O)[nH]c1=O | – | 0.12 | –
Cc1c(Sc2ccccc2)n(COCc2ccccc2)c(=O)[nH]c1=O | 95 | 0.088 | 1080
Cc1c(Sc2ccccc2)n(COCCF)c(=O)[nH]c1=O | 209 | 1.1 | 190
CCc1c(Sc2ccccc2)n(COCc2ccccc2)c(=O)[nH]c1=O | 34 | 0.0059 | 5800
Cc1c(Sc2ccccc2)n(COCCOCc2ccccc2)c(=O)[nH]c1=O | 45 | > 20 | < 2.3
Cc1c(Sc2ccccc2)n(COCCO)c(=O)[nH]c1=O [HEPT] | > 500 | 6.5 | > 77
COCCOCn1c(Sc2ccccc2)c(C)c(=O)[nH]c1=O | 299 | 8.7 | 34

From ChEMBL document CHEMBL1125681, “Specific anti-HIV-1 "acyclonucleosides" which cannot be phosphorylated: synthesis of some deoxy analogues of 1-[(2-hydroxyethoxy)methyl]-6-(phenylthio)thymine” (J Med Chem, 1991)
